Test [1] concerns Rattus norvegicus. The test can be described thus: In vivo antihistaminic activity using compound 48/80 induced lethality test after 1 hr of subcutaneous administration in rat. Type of test: functional. The note with it: sc. In outline: (§1)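 Protection was survival for 4 h after challenge. ED50 with confidence limits was calculated by Finney from five rats per dose and at least three doses of a geometric series (0.0025–40 mg/kg). Estimated ED50 used at least two rats per dose.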

Test [2] concerns Rattus norvegicus. Description: In vivo antihistaminic activity using compound 48/80 induced lethality test in rat after 2 hr of oral administration. It counts as functional. An outline of the steps:
as §1

Molecules are shown by their SMILES.

For `CCOc1ccc(CCN2CCC(Nc3nc4ccccc4n3Cc3ccc(F)cc3)CC2)cc1`, the ED50 amounted to 1.25 mg/kg in test [1] and 0.16 mg/kg in test [2].
The matching figures for `COc1ccc(OCCCN2CCC(Nc3nc4ccccc4n3Cc3ccc(F)cc3)CC2)cc1`: 0.31 mg/kg and 0.31 mg/kg.
The matching figures for `Fc1ccc(Cn2c(NC3CCN(CCc4cccs4)CC3)nc3ccccc32)cc1`: 0.16 mg/kg and 0.63 mg/kg.
The matching figures for `COc1ccc(OC)c(CCN2CCC(Nc3nc4ccccc4n3Cc3ccc(F)cc3)CC2)c1`: 0.63 mg/kg and 0.63 mg/kg.
Turning to `Fc1ccc(Cn2c(NC3CCN(CCc4cccc5ccccc45)CC3)nc3ccccc32)cc1`, the ED50 in test [1] was determined as 1.25 mg/kg; in test [2], 0.63 mg/kg.
The matching figures for `COc1ccc(OCC(O)CN2CCC(Nc3nc4ccccc4n3Cc3ccc(F)cc3)CC2)cc1` (stereo not given): 1.25 mg/kg and 2.5 mg/kg.
For the compound `CCOC(=O)COc1ccc(CCN2CCC(Nc3nc4ccccc4n3Cc3ccc(F)cc3)CC2)cc1`, the values for the ED50 in test [1] and in test [2] were 0.16 mg/kg and over 2.5 mg/kg, respectively.
The matching figures for `COc1ccccc1CCN1CCC(Nc2nc3ccccc3n2Cc2ccc(F)cc2)CC1`: 1.25 mg/kg and 0.63 mg/kg.
The matching figures for `O=C(NCCN1CCC(Nc2nc3ccccc3n2Cc2ccc(F)cc2)CC1)c1ccc(F)cc1`: 0.31 mg/kg and 2.5 mg/kg.
In the case of `Nc1ccc(CCN2CCC(Nc3nc4ccccc4n3Cc3ccc(F)cc3)CC2)cc1`, the ED50 came out at 0.31 mg/kg in test [1] and 0.63 mg/kg in test [2].
`Cc1cc(CCN2CCC(Nc3nc4ccccc4n3Cc3ccc(F)cc3)CC2)ccc1OCc1ccccc1` had an ED50 in test [1] of over 2.5 mg/kg.
Same read-out and setting: next, `Cl.N#CC1(c2ccccc2)CCC(N2CCC(Nc3nc4ccccc4n3Cc3ccc(F)cc3)CC2)CC1` (stereo not given): over 2.5 mg/kg.
In the case of `COc1ccccc1OCC(O)CN1CCC(Nc2nc3ccccc3n2Cc2ccc(F)cc2)CC1` (stereo not given), the ED50 in test [1] was 1.25 mg/kg; in test [2] it was 0.63 mg/kg.
As to `NC(=O)COc1ccc(CCN2CCC(Nc3nc4ccccc4n3Cc3ccc(F)cc3)CC2)cc1`, the median effective dose (ED50) in test [1] was 1.25 mg/kg; in test [2] it was 2.5 mg/kg.
The matching figures for `Cl.N#CCOc1ccc(CCN2CCC(Nc3nc4ccccc4n3Cc3ccc(F)cc3)CC2)cc1`: 0.63 mg/kg and 0.08 mg/kg.
As for `Cc1cc(CCN2CCC(Nc3nc4ccccc4n3Cc3ccc(F)cc3)CC2)ccc1O.Cl`, the 50% effective dose (ED50) in test [1] amounted to 0.08 mg/kg; in test [2], 0.16 mg/kg.
Take `CCNC(=O)COc1ccc(CCN2CCC(Nc3nc4ccccc4n3Cc3ccc(F)cc3)CC2)cc1`: the ED50 in test [1] worked out at 1.25 mg/kg; in test [2] it was 2.5 mg/kg.
`CN(C)CCN1CCC(Nc2nc3ccccc3n2Cc2ccc(F)cc2)CC1`: in test [1], it took a dose of 0.63 mg/kg to reach the 50% effect level (ED50).
For the compound `OC(CN1CCC(Nc2nc3ccccc3n2Cc2ccc(F)cc2)CC1)c1ccccc1` (stereo not given), the values for the ED50 in test [1] and in test [2] were 0.63 mg/kg and over 2.5 mg/kg, respectively.
The matching figures for `O=C(OCCN1CCC(Nc2nc3ccccc3n2Cc2ccc(F)cc2)CC1)N1CCOCC1`: 0.31 mg/kg and 2.5 mg/kg.
With `COc1ccc(C(=O)Oc2ccc(CCN3CCC(Nc4nc5ccccc5n4Cc4ccc(F)cc4)CC3)cc2)cc1`, the ED50 in test [1] was 0.63 mg/kg; in test [2] it was 0.16 mg/kg.
The matching figures for `Cl.O=C(COc1ccc(CCN2CCC(Nc3nc4ccccc4n3Cc3ccc(F)cc3)CC2)cc1)N1CCCCC1`: 1.25 mg/kg and 1.25 mg/kg.
`Cc1ccc2nc(NC3CCN(CCc4ccccc4)CC3)n(Cc3ccc(F)cc3)c2c1` showed an ED50 in test [1] of over 2.5 mg/kg.
The same measure, in the same setting: then `COc1ccc(SCCCN2CCC(Nc3nc4ccccc4n3Cc3ccc(F)cc3)CC2)cc1`, with 2.5 mg/kg.
Same read-out and setting: then `CCCCNC(=O)Oc1ccc(CCN2CCC(Nc3nc4ccccc4n3Cc3ccc(F)cc3)CC2)cc1`, with 2.5 mg/kg; and `COc1ccc(C(=O)N(CCN2CCC(Nc3nc4ccccc4n3Cc3ccc(F)cc3)CC2)C(=O)c2ccc(OC)cc2)cc1.Cl`, with over 2.5 mg/kg.
`COC(=O)COc1ccc(CCN2CCC(Nc3nc4ccccc4n3Cc3ccc(F)cc3)CC2)cc1` returned an ED50 in test [1] of 2.5 mg/kg.
On to `COc1cccc(OC)c1OCC(O)CN1CCC(Nc2nc3ccccc3n2Cc2ccc(F)cc2)CC1` (stereo not given), for which the ED50 was 0.63 mg/kg in test [1] and 1.25 mg/kg in test [2].
The matching figures for `O=C(OCc1ccccc1)Oc1ccc(CCN2CCC(Nc3nc4ccccc4n3Cc3ccc(F)cc3)CC2)cc1`: 0.31 mg/kg and 0.16 mg/kg.
The matching figures for `COc1ccc(CCN2CCC(Nc3nc4ccccc4n3Cc3ccc(F)cc3)CC2)cc1OC`: 1.25 mg/kg and 0.16 mg/kg.
The matching figures for `Fc1ccc(Cn2c(NC3CCN(C/C=C/c4ccccc4)CC3)nc3ccccc32)cc1`: 1.25 mg/kg and over 2.5 mg/kg.
As for `Fc1ccc(Cn2c(NC3CCN(CCCNc4ccccc4)CC3)nc3ccccc32)cc1`, the ED50 was determined as 0.63 mg/kg in test [1] and 2.5 mg/kg in test [2].
On to `Fc1ccc(Cn2c(NC3CCN(CCc4ccc(OCc5ccccc5)cc4)CC3)nc3ccccc32)cc1`, for which the ED50 in test [1] came to 2.5 mg/kg.
As for `COc1ccc(S(=O)(=O)CCCN2CCC(Nc3nc4ccccc4n3Cc3ccc(F)cc3)CC2)cc1`, the 50% effective dose (ED50) in test [1] was 0.31 mg/kg; in test [2] it was 2.5 mg/kg.
The matching figures for `Cl.Fc1ccc(Cn2c(NC3CCN(CCc4ccccc4)CC3)nc3ccccc32)cc1`: 0.31 mg/kg and 0.63 mg/kg.
The matching figures for `Fc1ccc(Cn2c(NC3CCN(CCCOc4ccccc4)CC3)nc3ccccc32)cc1`: 1.25 mg/kg and 0.31 mg/kg.
Take `COc1ccc(C(=O)OCCN2CCC(Nc3nc4ccccc4n3Cc3ccc(F)cc3)CC2)cc1.Cl`: the ED50 is 0.31 mg/kg in test [1] and 0.63 mg/kg in test [2].
The matching figures for `COc1cccc(CCN2CCC(Nc3nc4ccccc4n3Cc3ccc(F)cc3)CC2)c1.Cl`: 0.31 mg/kg and 0.31 mg/kg.
The matching figures for `OC(COc1ccccc1)CN1CCC(Nc2nc3ccccc3n2Cc2ccc(F)cc2)CC1` (stereo not given): 0.63 mg/kg and 1.25 mg/kg.
The matching figures for `CSc1ccc(CCN2CCC(Nc3nc4ccccc4n3Cc3ccc(F)cc3)CC2)cc1`: 0.63 mg/kg and 1.25 mg/kg.
As for `C=CCOc1ccc(CCN2CCC(Nc3nc4ccccc4n3Cc3ccc(F)cc3)CC2)cc1.Cl`, it took a dose of 2.5 mg/kg to reach the 50% effect level in test [1] (ED50).
On the same count and under the same terms, then `Fc1ccc(Cn2c(NC3CCN(CCC=C4c5ccccc5CCc5ccccc54)CC3)nc3ccccc32)cc1`, with over 2.5 mg/kg.
For the compound `CNC(=O)NCCN1CCC(Nc2nc3ccccc3n2Cc2ccc(F)cc2)CC1`, the results for the ED50 in test [1] and in test [2] were 0.02 mg/kg and over 2.5 mg/kg, respectively.
The matching figures for `COc1cc(CCN2CCC(Nc3nc4ccccc4n3Cc3ccc(F)cc3)CC2)cc(OC)c1OC.Cl`: 1.25 mg/kg and 0.63 mg/kg.
The matching figures for `CC(c1ccccc1)N1CCC(Nc2nc3ccccc3n2Cc2ccc(F)cc2)CC1` (stereo not given): 0.31 mg/kg and 2.5 mg/kg.
Regarding `CC(=O)c1ccc(OCC(O)CN2CCC(Nc3nc4ccccc4n3Cc3ccc(F)cc3)CC2)cc1` (stereo not given), the results for the ED50 in test [1] and in test [2] were 0.63 mg/kg and 1.25 mg/kg, respectively.
`CCCCOc1ccccc1OCC(O)CN1CCC(Nc2nc3ccccc3n2Cc2ccc(F)cc2)CC1` (stereo not given) came in with an ED50 in test [1] of 2.5 mg/kg.
In test [1], `Fc1ccc(Cn2c(NC3CCN(CCN(Cc4ccccc4)Cc4ccccc4)CC3)nc3ccccc32)cc1` yielded a 50% effective dose (ED50) of over 2.5 mg/kg.
The same measure, in the same setting: then `CC(Cc1ccccc1)N1CCC(Nc2nc3ccccc3n2Cc2ccc(F)cc2)CC1` (stereo not given), with 2.5 mg/kg; and `Fc1ccc(Cn2c(NC3CCN(CCc4ccccc4)CC3)nc3cc(Cl)ccc32)cc1`, with over 2.5 mg/kg.

The values above are taken from ChEMBL document CHEMBL1123124, “New antihistaminic N-heterocyclic 4-piperidinamines. 2. Synthesis and antihistaminic activity of 1-[(4-fluorophenyl)methyl]-N-(4-piperidinyl)-1H-benzimidazol-2-a mines” (1985).
